Measured values from ChEMBL document CHEMBL3227926, “2-Mercaptoacetamidines as gastric antisecretory agents” (J Med Chem, 1979).

How the values were obtained:
[1] = system: Canis familiaris; experiment: Inhibition of gastrin tetrapeptide-induced gastric secretion in beagle dog at 16 mg/kg administered directly into stomach via gastric cannula measured after 2 hrs of stimulation; assay type: functional; conditions: Canis lupus familiaris
In short: (§1)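 Conscious female beagles (5-9 kg) with chronic gastric fistula. Dose in 50 mL 1% methylcellulose was put into the stomach via the cannula 1 h before gastrin tetrapeptide 64 µg/kg sc (from 640 µg/mL in 30% Me2SO); controls got vehicle. Juice was collected for 2 h. Volume was measured, titratable acid obtained by titration to pH 7 with 0.01 N NaOH, and total acid taken as volume × concentration.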

[2] = system: Canis familiaris; experiment: Toxicity in beagle dog assessed as emesis administered directly into stomach via gastric cannula; assay type: organism-based, Canis lupus familiaris; conditions: in vivo, other
[3] = system: Canis familiaris; experiment: Toxicity in beagle dog assessed as tachycardia administered directly into stomach via gastric cannula; assay type: organism-based, Canis lupus familiaris; conditions: in vivo, other
[4] = system: Canis familiaris; experiment: Toxicity in beagle dog assessed as gastric bleeding administered directly into stomach via gastric cannula; assay type: organism-based, Canis lupus familiaris; conditions: in vivo, other
[5] = system: Canis familiaris; experiment: Inhibition of gastrin tetrapeptide-induced gastric secretion in beagle dog at 8 mg/kg administered directly into stomach via gastric cannula measured after 2 hrs of stimulation; assay type: functional; conditions: Canis lupus familiaris; in short: as §1

Row | SMILES | inhibition in vivo at 16 mg/kg [1] [%] | Activity [2] | Activity [3] | Activity [4] | inhibition in vivo at 8 mg/kg [5] [%]
1 | Cl.N=C(CS)NC1Cc2ccccc2C1 | 100 | Toxic | Toxic | Toxic | –
2 | Cl.N=C(CS)Nc1cccc2c1CCCC2 | 14 | Toxic | Toxic | Toxic | –
3 | Cl.N=C(CS)N1CCOCC1 | 23 | Toxic | Toxic | Toxic | 2
4 | Cl.N=C(CS)N[C@@H]1C[C@H]2CC[C@H]1C2 (relative stereo) | – | Toxic | Toxic | Toxic | 94
5 | Cl.N=C(CS)NC(c1ccccc1)c1ccc(Cl)cc1 (configuration not stated) | 87 | Toxic | Toxic | Toxic | –
6 | Cl.N=C(CS)NC1C2CC3CC(C2)CC1C3 (configuration not stated) | 85 | Toxic | Toxic | Toxic | –
7 | Cl.N=C(CS)NC1CCc2ccccc21 (configuration not stated) | 85 | Toxic | Toxic | Toxic | 20
8 | Cl.N=C(CS)NCCCCCC12CC3CC(CC(C3)C1)C2 | – | Toxic | Toxic | Toxic | 9
9 | Cl.N=C(CS)NC(Cc1ccccc1)c1ccccc1 (configuration not stated) | 84 | Toxic | Toxic | Toxic | –
10 | O=C(CS)NC12CC3CC(CC(C3)C1)C2 | 58 | Toxic | Toxic | Toxic | –
11 | CC(=N)NCc1ccccc1.Cl | 19 | Toxic | Toxic | Toxic | –
12 | Cl.N=C(CS)NCC1CC2C3CCC(C3)C2C1 (configuration not stated) | – | Toxic | Toxic | Toxic | 70
13 | Cl.N=C(N)CS | – | Toxic | Toxic | Toxic | 89
14 | O=C(CS)NCc1ccccc1 | – | Toxic | Toxic | Toxic | 0
15 | Cl.N=C(CS)N1CC2CCC(CC2)C1 | 92 | Toxic | Toxic | Toxic | –
16 | CC(C)(C)CNC(=N)CO.Cl | 61 | Toxic | Toxic | Toxic | 22
17 | CC(S)C(=N)NCC(C)(C)C.Cl (configuration not stated) | 28 | Toxic | Toxic | Toxic | 0
18 | Cl.N=C(CS)NCC1C2CC3CC(C2)CC1C3 (configuration not stated) | – | Toxic | Toxic | Toxic | 67
19 | Cl.N=C(CS)NCC1CCCCC1 | – | Toxic | Toxic | Toxic | 86
20 | Cl.N=C(CS)NCC12CCC(C(=O)O)(CC1)CC2 | – | Toxic | Toxic | Toxic | 0
21 | Cl.N=C(CS)NC[C@@H]1C[C@H]2CC[C@H]1C2 (relative stereo; 15) | – | Toxic | Toxic | Toxic | –
